Laboratory results: ChEMBL document CHEMBL4414587 (J Med Chem, 2019)

Columns and labels:
Homo sapiens = organism: Homo sapiens; assay: Selectivity ratio of Ki for displacement of [3H]N-methylspiperone from human D2L receptor expressed in HEK293 cell membranes to Ki for displacement of [3H]N-methylspiperone from human D3 receptor expressed in HEK293 cell membranes
[1] = Metabolic stability in rat liver microsomes assessed as parent compound remaining at 10 uM measured after 60 mins in presence of NADPH regenerating system by LC/MS/MS analysis; assay type: ADME, Microsome; conditions: read-out: Stability
Summary of the method: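 Compound at 10 μM final was incubated with rat liver microsomes at 0.5 mg/mL in 100 mM potassium phosphate, pH 7.4, with an NADPH regenerating system. Buprenorphine served as positive control. Parent disappearance was followed by LC/MS/MS, and percent remaining was reported at 60 min. Reactions were run in triplicate.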

[2] = Tmax in Long-Evans rat brain at 10 mg/kg, po measured up to 24 hrs by LC/MS/MS analysis; assay type: ADME, organism-based
[3] = Cmax in Long-Evans rat brain at 10 mg/kg, po measured up to 24 hrs by LC/MS/MS analysis; assay type: ADME, organism-based; design: dose 10 mg/kg, route oral; conditions: in vivo
[4] = Cmax in Long-Evans rat plasma at 10 mg/kg, po measured up to 24 hrs by LC/MS/MS analysis; assay type: ADME, organism-based; design: dose 10 mg/kg, route oral
[5] = target: T1, 5-hydroxytryptamine receptor 1A (Homo sapiens) (UniProt P08908); assay: Agonist activity at 5-HT1A receptor (unknown origin) assessed as stimulation of [35S]GTPgammaS binding relative to control; assay type: functional
T1 sequence (whole entry): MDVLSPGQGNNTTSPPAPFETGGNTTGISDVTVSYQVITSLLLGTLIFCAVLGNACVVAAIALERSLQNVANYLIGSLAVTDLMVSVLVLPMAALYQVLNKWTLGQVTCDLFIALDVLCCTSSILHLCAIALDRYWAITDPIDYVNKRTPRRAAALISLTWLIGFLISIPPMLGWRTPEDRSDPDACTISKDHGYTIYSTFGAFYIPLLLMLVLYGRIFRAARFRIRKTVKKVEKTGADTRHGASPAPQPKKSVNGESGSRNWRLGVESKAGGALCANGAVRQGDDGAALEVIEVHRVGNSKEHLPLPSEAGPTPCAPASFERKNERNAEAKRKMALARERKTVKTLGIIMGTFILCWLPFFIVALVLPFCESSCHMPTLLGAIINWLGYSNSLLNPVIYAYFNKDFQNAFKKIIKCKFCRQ

[6] = Tmax in Long-Evans rat plasma at 10 mg/kg, po measured up to 24 hrs by LC/MS/MS analysis; assay type: ADME, organism-based
[7] = AUC (0 to t) in Long-Evans rat brain at 10 mg/kg, po measured up to 24 hrs by LC/MS/MS analysis; assay type: ADME, organism-based; conditions: in vivo
[8] = AUC (0 to t) in Long-Evans rat plasma at 10 mg/kg, po measured up to 24 hrs by LC/MS/MS analysis; assay type: ADME, organism-based; design: time < 24 hr, dose 10 mg/kg, route oral
D(3) dopamine receptor [9] = target: T2, D(3) dopamine receptor (Homo sapiens, UniProt P35462); assay: Agonist activity at human D3 receptor expressed in CHO cells assessed as stimulation of quinpirole-induced mitogenesis relative to control; assay type: cell-based; design: concentration or dose not given beside the values
D(3) dopamine receptor [10] = target: T2, D(3) dopamine receptor; assay: Agonist activity at human D3 receptor expressed in CHO cells assessed as stimulation of quinpirole-induced mitogenesis; assay type: cell-based
[11] = target: T3, 5-hydroxytryptamine receptor 2C (Homo sapiens, UniProt P28335); assay: Displacement of [125I] DOI from 5HT2C receptor (unknown origin)
T3 sequence (P28335 whole entry): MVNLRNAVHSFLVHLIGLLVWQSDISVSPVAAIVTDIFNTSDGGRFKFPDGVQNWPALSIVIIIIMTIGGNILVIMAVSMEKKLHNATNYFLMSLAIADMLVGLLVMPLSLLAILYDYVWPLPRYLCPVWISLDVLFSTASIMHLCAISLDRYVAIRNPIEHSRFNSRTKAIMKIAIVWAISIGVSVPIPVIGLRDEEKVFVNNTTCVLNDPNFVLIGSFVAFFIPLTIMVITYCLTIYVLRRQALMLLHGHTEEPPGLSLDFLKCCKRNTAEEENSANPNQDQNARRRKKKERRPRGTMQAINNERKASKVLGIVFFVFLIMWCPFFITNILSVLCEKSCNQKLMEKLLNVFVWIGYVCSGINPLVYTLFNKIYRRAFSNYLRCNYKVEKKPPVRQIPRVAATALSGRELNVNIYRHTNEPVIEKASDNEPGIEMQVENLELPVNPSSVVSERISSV

D(3) dopamine receptor [12] = target: T2, D(3) dopamine receptor; assay: Displacement of [3H]N-methylspiperone from human D3 receptor expressed in HEK293 cell membranes measured after 60 mins by scintillation counting method
Summary of the method: (§1)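 Membranes from HEK293 cells stably expressing human D2L or D3 were used at 20 μg protein/well in EBSS buffer, pH 7.4, with 0.4 nM [3H]N-methylspiperone. Compounds were run as 10 half-log dilutions in triplicate for 1 h at rt, with nonspecific binding defined by 10 μM (+)-butaclamol. Reactions were filtered onto GF/B and counted by scintillation.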

D(2) dopamine receptor = D(2) dopamine receptor (Homo sapiens, UniProt P14416); assay: Displacement of [3H]N-methylspiperone from human D2L receptor expressed in HEK293 cell membranes measured after 60 mins by scintillation counting method; summary of the method: as §1
D(2) dopamine receptor, sequence (P14416 whole entry): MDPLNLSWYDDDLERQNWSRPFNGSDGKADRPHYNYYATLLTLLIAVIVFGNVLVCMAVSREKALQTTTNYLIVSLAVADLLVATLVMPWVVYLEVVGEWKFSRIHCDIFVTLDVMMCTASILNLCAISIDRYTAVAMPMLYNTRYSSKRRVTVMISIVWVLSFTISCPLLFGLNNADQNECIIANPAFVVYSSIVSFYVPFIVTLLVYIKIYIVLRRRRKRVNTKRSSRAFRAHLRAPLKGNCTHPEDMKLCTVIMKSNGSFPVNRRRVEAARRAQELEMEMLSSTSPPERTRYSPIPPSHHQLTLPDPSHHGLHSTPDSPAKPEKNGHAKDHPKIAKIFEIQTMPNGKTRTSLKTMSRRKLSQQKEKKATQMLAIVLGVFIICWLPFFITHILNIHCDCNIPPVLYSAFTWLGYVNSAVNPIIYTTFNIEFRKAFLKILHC

T2 sequence (P35462 whole entry): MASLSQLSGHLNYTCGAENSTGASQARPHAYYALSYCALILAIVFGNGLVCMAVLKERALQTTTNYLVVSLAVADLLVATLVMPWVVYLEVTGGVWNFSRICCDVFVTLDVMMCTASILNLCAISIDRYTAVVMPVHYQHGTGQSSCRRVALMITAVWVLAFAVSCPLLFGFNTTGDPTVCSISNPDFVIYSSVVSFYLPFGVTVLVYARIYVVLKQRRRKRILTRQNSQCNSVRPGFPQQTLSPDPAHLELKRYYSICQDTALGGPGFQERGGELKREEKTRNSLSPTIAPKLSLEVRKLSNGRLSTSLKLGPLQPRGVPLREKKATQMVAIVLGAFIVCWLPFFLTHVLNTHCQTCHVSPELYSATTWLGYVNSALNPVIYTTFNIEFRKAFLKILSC

Structure (SMILES)	Ratio Ki (Homo sapiens)	remaining at 1 h, 10 µM [1]	Activity (D(3) dopamine receptor [9])	further results
CCc1cc(Cl)c(OC)c(N2CCN(CC(O)CCNC(=O)c3ccc4c(c3)OCO4)CC2)c1 (stereo not drawn)	15	–	–	–
CCc1cccc(N2CCN(C[C@H](O)CCNC(=O)c3cc4ccccc4[nH]3)CC2)c1Cl	–	57 to 86%	–	Tmax [2]: 2 h; Cmax [3]: 3850 pmol/g; Cmax [4]: 291 to 306 nM; Activity [5]: 74%; Tmax [6]: 2 h; AUCt [7]: 21600 pmol·h/g
CCc1cc(Cl)c(OC)c(N2CCN(C[C@@H](F)CCNC(=O)c3cc4ccccc4[nH]3)CC2)c1	535	57 to 70%	–	–
CCc1cccc(N2CCN(C[C@@H](O)CCNC(=O)c3cc4ccccc4[nH]3)CC2)c1Cl	–	57 to 86%	–	Tmax [2]: 2 h; Cmax [3]: 2670 to 3670 pmol/g; Activity [5]: 69%; Tmax [6]: 2 h; AUCt [7]: 16665 pmol·h/g
CCc1cccc(N2CCN(C[C@H](F)CCNC(=O)c3cc4ccccc4[nH]3)CC2)c1Cl	215	57 to 70%	–	–
CCc1cc(Cl)c(OC)c(N2CCN(C[C@H](O)CCNC(=O)c3cc4ccccc4[nH]3)CC2)c1	–	57 to 86%	17.7%	AUC(0-t) at 24 h [8]: 2.2 µM·h; Tmax [2]: 4 h; Cmax [3]: 1796.6 pmol/g; AUCt [7]: 8412 pmol·h/g
CCc1cc(Cl)c(OC)c(N2CCN(CC(F)CCNC(=O)c3cc4ccccc4o3)CC2)c1 (stereo not drawn)	108	12%	5.1%	EC50 (D(3) dopamine receptor [10]): > 4 µM
CCc1cccc(N2CCN(CC(F)CCNC(=O)c3cc4ccccc4[nH]3)CC2)c1Cl (racemic)	327	38%	5.4%	EC50 (D(3) dopamine receptor [10]): > 6.8 µM
CCc1cc(Cl)c(OC)c(N2CCN(CC(F)CCNC(=O)c3cc4ccccc4[nH]3)CC2)c1 (racemic)	746	75%	2.7%	EC50 (D(3) dopamine receptor [10]): > 5.4 µM; Ki [11]: > 8.9 µM
CCc1cccc(N2CCN(CC(F)CCNC(=O)c3cc4ccccc4o3)CC2)c1Cl (stereo not drawn)	134	34%	15.5%	EC50 (D(3) dopamine receptor [10]): > 7.5 µM; Activity [5]: 43%
CCc1cccc(N2CCN(CC(O)CCNC(=O)c3cc4ccccc4[nH]3)CC2)c1Cl (racemic)	–	57 to 86%	–	–
CCc1cc2c(cc1N1CCN(CC(O)CCNC(=O)c3cc4ccccc4o3)CC1)OCO2 (stereo not drawn)	61	–	–	–
CCc1cc(Cl)c(OC)c(N2CCN(CC(O)CCNC(=O)c3cc4ccccc4[nH]3)CC2)c1 (racemic)	–	57 to 86%	–	–
CCc1cccc(N2CCN(C[C@@H](F)CCNC(=O)c3cc4ccccc4[nH]3)CC2)c1Cl	1060	57 to 70%	–	–
CCc1cccc(N2CCN(CC(O)CCNC(=O)c3ccc4c(c3)OCO4)CC2)c1Cl (stereo not drawn)	140	–	–	Ki (D(3) dopamine receptor [12]): 0.00302 µM; Ki (D(2) dopamine receptor): 0.424 µM
CCc1cc(Cl)c(OC)c(N2CCN(C[C@H](F)CCNC(=O)c3cc4ccccc4[nH]3)CC2)c1	1650	57 to 70%	–	–
CCc1cc(Cl)c(OC)c(N2CCN(C[C@@H](O)CCNC(=O)c3cc4ccccc4[nH]3)CC2)c1	–	57 to 86%	17%	AUC(0-t) at 24 h [8]: 1.07 µM·h; Tmax [2]: 4 h; Cmax [3]: 959.9 pmol/g; AUCt [7]: 4360 pmol·h/g
